The results in this text go back to ChEMBL document CHEMBL4513216, “Probing the Open Global Health Chemical Diversity Library for Multistage-Active Starting Points for Next-Generation Antimalarials” (ACS Infect Dis, 2020).

This data set can be described thus: Toxicity liver stage against HepG2, at 10uM. It is filed as cell-based. On the set-up: test concentration 10 uM, cell line HepG2-A16-CD81EGFP. Conditions: human, HepG2-A16-CD81EGFP cells; read-out: INHIBITION
An outline of the steps: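 Uninfected HepG2-A16-CD81EGFP cells, 3 × 10^3 per well, 1536-well, plated on prespotted compound at 10 μM final, parasite-free screening media added to match infected plates; puromycin 10 μM positive, DMSO 0.5% negative; run in parallel with 48 h PbLuc assay at 37 °C, 5% CO2; viability by CellTiter-Glo luminescence, normalized to controls.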
Consider `CCOC1CCN(C(=O)NCc2ccc(C(=O)N(C)C(C)C)cc2)CC1`, for which the cytotoxicity at 10 µM is -6.55%.

With `Cc1cc(C)n(CC2CCCN2Cc2nc(N)c3ccccc3n2)n1` (centres undefined), the cytotoxicity at 10 µM was -11.7%.

For the compound `Cc1cccc(C)c1NC(=O)CCNC(=O)c1ccoc1`, the cytotoxicity at 10 µM amounted to 3.03%.

As for `N#Cc1ccc(N2CCC(NS(=O)(=O)c3cccs3)CC2)c(F)c1`, the cytotoxicity at 10 µM came out at 20.5%.

As to `Cc1cccc(C(=O)N2CCCCC2c2ccc(CN(C)C)cc2)c1` (centres undefined), the cytotoxicity at 10 µM was -0.909%.

Take `O=C(c1ccco1)N1CCO[C@@H]2CNCC[C@@H]2C1`: the cytotoxicity at 10 µM is -75.2%.

Consider `Cc1ccccc1CCC(=O)N1CCCC(c2cc(C(N)=O)[nH]n2)C1` (centres undefined), for which the cytotoxicity at 10 µM is -11.3%.

Take `O=C(NCc1cccc(F)c1)NC1CCCN(c2ncccn2)C1` (centres undefined): the cytotoxicity at 10 µM was -0.7%.

As to `Cc1nc[nH]c1CN1CCN(C(=O)C2(C)CC2)[C@H]2CS(=O)(=O)C[C@H]21`, the cytotoxicity at 10 µM was -4.76%.

With `O=C1COC2(CCN(c3cccc(F)c3)CC2)CN1Cc1ccccn1`, the cytotoxicity at 10 µM is -2.94%.

Consider `C=CNC(=O)c1nnc2ccc(N3CCOCC3)cc2n1`, for which the cytotoxicity at 10 µM turned out to be 8.85%.

With `CC1CCc2n[nH]c(C(=O)N3CCc4c(nc(N(C)C)[nH]c4=O)C3)c2C1` (centres undefined), the cytotoxicity at 10 µM was found to be 21.4%.

As for `Cc1nn(C)c(C)c1S(=O)(=O)NCC1CCN(c2ccccn2)CC1`, the cytotoxicity at 10 µM amounted to 6.5%.

Take `NCC1Cc2cc(Cl)cc(-c3cncc(C(=O)N4CCCCC4)n3)c2O1` (centres undefined): the cytotoxicity at 10 µM was -53%.

As for `CCOC(=O)[C@]12CCCN(Cc3ccco3)C[C@H]1CN(CCN(C)C)C2`, the cytotoxicity at 10 µM was -17.9%.

Take `Cc1cc(C(=O)NCc2cccnc2N2CCc3ccccc3C2)[nH]n1`: the cytotoxicity at 10 µM was 14.4%.

`CCc1cn[nH]c1C1CCCN(C(=O)c2cc(C#N)c(=O)[nH]c2C)C1` (centres undefined): the cytotoxicity at 10 µM was -1.3%.

For the compound `CCS(=O)(=O)N1CCC(NC(=O)c2ccccc2O)CC1`, the cytotoxicity at 10 µM is -7.27%.

Take `Cc1nn(C)c(C)c1CCC(=O)N1CC(c2cccnc2)C1`: the cytotoxicity at 10 µM was -4.84%.

For the compound `CC(C)c1cccc(S(=O)(=O)NCCCN2CCC(O)CC2)c1`, the cytotoxicity at 10 µM stood at 12.9%.

As for `COCCN1CCC(N(Cc2noc(C3CC3)n2)C(C)=O)C1` (centres undefined), the cytotoxicity at 10 µM was -12.4%.

Regarding `COc1cccc(N2CCN(CCC(=O)NC3CCCCC3)CC2)c1`, the cytotoxicity at 10 µM is -5.64%.

Consider `c1cnn(CC2CCCN2Cc2nc(-c3ccoc3)no2)c1` (centres undefined), for which the cytotoxicity at 10 µM was -7.07%.

Take `CCc1nccc(CN2CCCC(c3nn(C)c(=O)n3CC)C2)n1` (centres undefined): the cytotoxicity at 10 µM was -3.69%.

Consider `NC(=O)C1CCN(C(=O)c2cc(S(=O)(=O)N3CCCCC3)cs2)CC1`, for which the cytotoxicity at 10 µM is -45.1%.

On to `COc1cc(CNC2CCCN(c3cccnn3)C2)cc2c1OCO2` (centres undefined), for which the cytotoxicity at 10 µM is -2.22%.

In the case of `CC(C)C(=O)Nc1cccc(OCC(=O)NCc2ccccc2F)c1`, the cytotoxicity at 10 µM was -6.19%.

Take `COC(=O)c1ccc2c(c1)CCCN2S(=O)(=O)c1cn(C)c(C)n1`: the cytotoxicity at 10 µM came to 3.94%.

For the compound `CCCc1nnc2sc(CC3CN(Cc4ccccc4)CCO3)nn12` (centres undefined), the cytotoxicity at 10 µM turned out to be 5.3%.

Consider `Cc1ccc(CNC(=O)CN2CCCC(Cn3cncn3)C2)s1` (centres undefined), for which the cytotoxicity at 10 µM is -1.78%.

As to `CN(CCc1ccncc1)C1CCCN(Cc2noc(C3CC3)n2)C1` (centres undefined), the cytotoxicity at 10 µM stood at 8.66%.

With `COc1ccc2cccc(CC(=O)NCc3nccc(N)n3)c2c1`, the cytotoxicity at 10 µM is 0.684%.

On to `Cc1nc(CCNC(=O)NCc2ccc(N(C)C)nc2)cs1`, for which the cytotoxicity at 10 µM was -11.3%.

In the case of `c1csc(CN2CCn3c(Cn4cncn4)cnc3C2)c1`, the cytotoxicity at 10 µM was -71.7%.

Regarding `CC(C)(NC(=O)Cc1ccccc1F)C(=O)O`, the cytotoxicity at 10 µM was determined as 3.13%.

Take `COCc1cncc2c1CCN(C(=O)c1ccc(C#N)cc1)C2`: the cytotoxicity at 10 µM is -106%.

Take `Cc1cnc(N2CC[C@@H](N3CCOCC3)[C@@H]2Cc2ccncc2)nc1`: the cytotoxicity at 10 µM is 4.47%.

Consider `CCOc1ccccc1-n1c(CNC)n[nH]c1=O`, for which the cytotoxicity at 10 µM is -2.98%.

Take `CCO[C@H]1CO[C@@]2(CCCN(Cc3scnc3C)C2)C1`: the cytotoxicity at 10 µM was -137%.

`Cc1[nH]nc2ncc(C(=O)N3CCN(CC(O)C(C)(C)C)CC3)cc12` (centres undefined): the cytotoxicity at 10 µM was found to be 4.41%.

In the case of `O=C(c1cncc(Br)c1)N1CCCc2c(F)cc(F)cc21`, the cytotoxicity at 10 µM stood at 2.81%.

As for `COc1ccnc(N2CCN(C(=O)Cc3ccc(C#N)cc3)CC2)n1`, the cytotoxicity at 10 µM amounted to 4.09%.

For `Cc1cnccc1NCCNC(=O)[C@H]1CNC[C@H](C(=O)N2CCCC2)C1`, the cytotoxicity at 10 µM was -124%.

Regarding `Cc1ccc2c(n1)N(C)CCN(CCN1CCCC1)C2`, the cytotoxicity at 10 µM is -8.84%.

In the case of `Cc1c(F)cccc1S(=O)(=O)NC(C)(C)CN`, the cytotoxicity at 10 µM is 0.926%.

As to `O=C1COC2(CCN(Cc3ccsc3)CC2)CN1`, the cytotoxicity at 10 µM was -3.46%.

On to `Cc1ccc(S(=O)(=O)N2CCC(Oc3cccnn3)CC2)c(C)c1`, for which the cytotoxicity at 10 µM is 3.47%.

Consider `O=c1[nH]c(CN2CCOC(Cn3cccn3)C2)nc2ccccc12` (centres undefined), for which the cytotoxicity at 10 µM is -2.32%.

Take `CN1CCN(Cc2nnc(C3CCN(CC4CC4)CC3)n2C)CC1`: the cytotoxicity at 10 µM is -13.6%.

For the compound `Cn1cccc1C(=O)N1CCCC2(CCCN2S(C)(=O)=O)C1` (centres undefined), the cytotoxicity at 10 µM was found to be 6.28%.

As to `CC(C)(C)OC(=O)N1CCC(C(=O)NCc2ccccc2)C1` (centres undefined), the cytotoxicity at 10 µM is 17.7%.

Regarding `CN(C(=O)CSc1ccccn1)C1CCCN(CCc2ccccc2)C1` (centres undefined), the cytotoxicity at 10 µM was -4.46%.

On to `Fc1cccc(C(NCc2ncc[nH]2)c2ccccn2)c1` (centres undefined), for which the cytotoxicity at 10 µM turned out to be 3.95%.

As to `Cn1cc(-c2ncnc3c2CCN(C(=O)c2cscn2)CC3)cn1`, the cytotoxicity at 10 µM is 1.15%.

For `Cn1cnc(-c2nc(C(=O)NCCN3CCCC3)c3ccccn23)c1`, the cytotoxicity at 10 µM was -109%.

For `CCN(CC1CCOC1)C(=O)c1ccccc1NS(=O)(=O)CC` (centres undefined), the cytotoxicity at 10 µM was -7.4%.

With `Fc1ccc(CCN2CCC(c3nnc(-c4cccnc4)o3)CC2)cc1`, the cytotoxicity at 10 µM was determined as 6.59%.

In the case of `CCOCC1c2c(ncn2C)CCN1C(=O)c1ccoc1` (centres undefined), the cytotoxicity at 10 µM is -103%.

As to `O=C(c1cccnc1)N1CCC2(CNS(=O)(=O)c3cnccc3O2)C1` (centres undefined), the cytotoxicity at 10 µM is 15.7%.

Consider `COc1c(CNCc2ccc(CN3CCOCC3)cc2)c(C)nn1C`, for which the cytotoxicity at 10 µM was -11.8%.

In the case of `Cc1nc(CNC(C(=O)N2CCOCC2)C(C)C)oc1C` (centres undefined), the cytotoxicity at 10 µM is -4.34%.

For the compound `c1ccc(CO[C@H]2CC[C@H]3[C@H]2OCCN3CCN2CCCCC2)nc1`, the cytotoxicity at 10 µM was -7.16%.

On to `CNCc1cn(C2CCN(C(=O)NCc3ccco3)CC2)nn1`, for which the cytotoxicity at 10 µM stood at 1.11%.

As to `CC(C)c1nc(CN2CCCC(Cn3cncn3)C2)cs1` (centres undefined), the cytotoxicity at 10 µM is -12.9%.

As to `CCN(CC)S(=O)(=O)N1CC[C@H](c2ccccc2)[C@@H]2[C@H]1CCCCN2C`, the cytotoxicity at 10 µM was 3.74%.

For the compound `CC(C)(C)CN1CCCC2(CCN(C(=O)c3ccc(O)nc3)C2)C1` (centres undefined), the cytotoxicity at 10 µM is -0.937%.

For `CCN1C(=O)CC[C@@H]2[C@H]1CCN2S(=O)(=O)c1cccs1`, the cytotoxicity at 10 µM is 0.169%.

On to `COc1ccccc1OCCNC1CCCN(Cc2noc(C)n2)C1` (centres undefined), for which the cytotoxicity at 10 µM was -19.1%.

Take `O=C(NCc1ccco1)[C@H]1COC[C@H]2CN(Cc3ccoc3)C[C@H]21`: the cytotoxicity at 10 µM was -70.4%.

Regarding `O=C(NCCCN1CCCC1=O)Nc1ccc(Br)cc1Cl`, the cytotoxicity at 10 µM is -2.18%.

As to `Cc1cnc(N2CCCC3(CCCN3CC(=O)N(C)C)C2)nc1` (centres undefined), the cytotoxicity at 10 µM was -0.634%.

With `CC(=O)NCCC(=O)NCc1ccc(Br)cc1Cl`, the cytotoxicity at 10 µM came to 0.871%.

Turning to `Cc1cc(N(C)C)nc(N2CC(n3cccn3)C2)n1`, the cytotoxicity at 10 µM was -3.24%.

Regarding `O=C([C@H]1CN(Cc2cccnc2)C[C@H]2OCC[C@@H]12)N1CCCO1`, the cytotoxicity at 10 µM came to 8.98%.

As for `CCOc1cc(NC(=O)C2CC(=O)N(c3cccc(OC)c3)C2)ncn1` (centres undefined), the cytotoxicity at 10 µM is -4.31%.

As for `CCc1nc(C(=O)N2CCOCC2)nn1-c1ccccc1Cl`, the cytotoxicity at 10 µM is -9.29%.

Regarding `O=S(=O)(NCC1(O)CCOc2ccccc21)c1ccccc1Br` (centres undefined), the cytotoxicity at 10 µM came out at 8.45%.

For the compound `CC(C)N(C)S(=O)(=O)NCc1cccnc1N(C)C`, the cytotoxicity at 10 µM was 2.57%.

Regarding `COCc1nc(C(=O)NS(=O)(=O)c2ccc(C)cc2C)cs1`, the cytotoxicity at 10 µM was -4.35%.

On to `COCC(=O)N1CCC2(CC1)CC(N1CCN(C)CC1)CO2` (centres undefined), for which the cytotoxicity at 10 µM was -1.25%.

For the compound `COc1ccc(CCNC(=O)N2CCN(C)[C@@H]3CS(=O)(=O)C[C@@H]32)cc1`, the cytotoxicity at 10 µM amounted to 6.05%.

Consider `Cc1cnc(C(=O)N2CCCN(c3nc(C)cs3)CC2)cn1`, for which the cytotoxicity at 10 µM was -8.81%.

As to `O=C(NC[C@H]1CCCN1)c1cc(COc2cccc(C(F)(F)F)c2)[nH]n1`, the cytotoxicity at 10 µM was -7.59%.

Regarding `CCc1nc(C)c(CN2CCN(c3ncnc4c(C)csc34)CC2)[nH]1`, the cytotoxicity at 10 µM came to 17.6%.

Turning to `COc1ccc(C(C)N2CCN(Cc3nccn3C)CC2)cc1Cl` (centres undefined), the cytotoxicity at 10 µM was -8.31%.

`CCC1=N[C@@]2(CC[C@@H]3CN(CC4CC4)C[C@@H]32)C(=O)N1CC1CC1`: the cytotoxicity at 10 µM worked out at 5.39%.

For the compound `COCC1CC2(CCN(C(=O)c3cnc4ccccc4c3)CC2)CO1` (centres undefined), the cytotoxicity at 10 µM is -142%.

Regarding `O=C1CCC2(CCN(Cc3ccc(F)cc3)CC2)N1Cc1ccccc1`, the cytotoxicity at 10 µM is -1.63%.

Take `Cn1ncc2c(NCC3CCCN3c3cccnn3)ncnc21` (centres undefined): the cytotoxicity at 10 µM is -11.9%.

As for `Cc1nn2cnnc2c(C)c1CCC(=O)Nc1nc2c(s1)CCC2`, the cytotoxicity at 10 µM is -0.674%.

As for `Cn1ccnc1CN1CCc2ncnc(N3CCCC(C#N)C3)c2CC1` (centres undefined), the cytotoxicity at 10 µM was -5.1%.

For `O=C(NC[C@H]1OC[C@@H](NC2CCOCC2)[C@@H]1O)c1cccs1`, the cytotoxicity at 10 µM is -1.6%.

In the case of `COc1ccc(CN2C[C@H]3CC[C@](O)(c4ccc(C)cn4)[C@H]3C2)c(F)c1`, the cytotoxicity at 10 µM is -1.57%.

In the case of `CC(C)N(C)C(=O)C1CCC(=O)N(CCc2cccc(F)c2)C1` (centres undefined), the cytotoxicity at 10 µM is -4.57%.
